# Source: PubChem
# Shown are actives, neighbours in structure and some others; about 3.5% of the full set was active somewhere.
# hK5 inh – kallikrein 5 (human) inhibition | Q9Y337 | recombinant hK5, fluorogenic AMC substrate cleavage | inhibition, % at 5 µM | 210,000 compounds, 0.59% hits;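 active means inhibition of 40% or more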;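 further: 0% = enzyme controls without compound and 100% = no-enzyme blanks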
# FXIIa inh – blocks human coagulation factor XIIa protease activity. P00748. purified FXIIa, Boc-QGR-AMC fluorogenic substrate, 2 h. inhibition, % at 5 µM. 220,000 compounds, 0.3% hits; in the data active means inhibition above about 40%;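 further: 0% = enzyme with no compound and 100% = blank without enzyme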
# Target sequence (P00748 20-372 limits assumed): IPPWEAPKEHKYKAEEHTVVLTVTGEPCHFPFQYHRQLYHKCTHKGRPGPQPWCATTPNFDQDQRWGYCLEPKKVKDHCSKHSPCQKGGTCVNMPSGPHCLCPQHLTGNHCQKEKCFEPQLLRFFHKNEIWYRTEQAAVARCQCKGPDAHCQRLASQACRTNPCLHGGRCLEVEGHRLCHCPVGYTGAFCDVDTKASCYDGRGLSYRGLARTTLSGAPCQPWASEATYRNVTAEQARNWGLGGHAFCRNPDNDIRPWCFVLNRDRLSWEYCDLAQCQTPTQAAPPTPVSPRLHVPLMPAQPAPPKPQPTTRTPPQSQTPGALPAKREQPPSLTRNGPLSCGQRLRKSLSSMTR
# Target sequence (P00748 373-615 limits assumed): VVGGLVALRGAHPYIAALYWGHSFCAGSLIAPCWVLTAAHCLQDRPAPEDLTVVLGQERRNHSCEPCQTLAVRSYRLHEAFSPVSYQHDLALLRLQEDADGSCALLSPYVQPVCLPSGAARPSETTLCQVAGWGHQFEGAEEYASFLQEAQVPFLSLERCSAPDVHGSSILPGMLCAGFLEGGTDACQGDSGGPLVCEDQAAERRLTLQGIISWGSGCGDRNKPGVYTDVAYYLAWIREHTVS
# Thrombin inh – inhibitors of human thrombin; P00734; alpha-thrombin, Boc-VPR-AMC fluorogenic substrate cleavage; inhibition, % at 5 µM; 220,000 compounds, 0.26% hits; AID 1046;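 active means inhibition at or above 40%; inactive means inhibition below 40%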;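 further: 0% = enzyme with no compound and 100% = wells without enzyme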
#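 Test system: human alpha-thrombin; medium: pH 7.5 Tris-saline with Tween 20; times: reaction at room temperature; signal: AMC fluorescence at 355 nm excitation and 460 nm emission; also added: Boc-VPR-AMC substrate, 15 µM final; dosing: one concentration per compound, 5 µM, with 0.2% DMSO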
# FXIa inh – blocks human coagulation factor XIa protease activity; 220,000 compounds, 0.14% hits; AID 798; purified FXIa, Boc-Glu-Ala-Arg-AMC fluorogenic substrate; inhibition, % at 5 µM;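 active means inhibition of at least 40%; inactive means inhibition below 40%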;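 further: fluorescence of freed AMC excited at 355 nm; 0% = enzyme without compound and 100% = no enzyme blank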
# STAT3 activator – increases IL-6 driven STAT3 reporter signal | AID 871 | 190,000 compounds, 0.91% hits | U3A cells, IL-6 STAT3-luciferase reporter, luminescence; 100% = signal with IL-6 EC80 alone | activation (% of control), % at 5.6 µM;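 active means activation above the screen-wide mean of compound activation plus 3 SD, cut at about 130% in these data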;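 further: 0% = background luminescence of wells with medium and substrate only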
#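 Assay system – human STAT1-deficient U3A cells with stable STAT3-luciferase reporter · Also added – IL-6 (33 ng/mL) · Schedule – compound 1 h, then IL-6 6 h at 37 °C · Technique – reporter luminescence signal · Evaluation – % activation versus median of IL-6-stimulated wells · Benchmarks – IL-6-only wells as 100% reference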
# AHR act – activates the human aryl hydrocarbon receptor; AHR-responsive luciferase reporter cells, luminescence; 320,000 compounds, 2.5% hits; P35869; AID 2796; activation, % at 5 µM; in the data active means activation above about 47%;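 further: 0% = vehicle wells and 100% = reference agonist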
# AHR act confirm – human AHR activation, confirmation; 2,300 compounds, 87% hits; human cells, AHR-responsive luciferase reporter, luminescence; shares compounds with AHR act; activation, % at 9 µM; in the data active means activation above about 49%;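 further: HepG2 hepatoma cells carrying a DRE-driven firefly luciferase reporter; 0% = vehicle wells and 100% = reference agonist wells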
# PXR act counter – PXR activation, counter-screen for AHR activators. shares compounds with AHR act. cell-based PXR reporter, luciferase luminescence. activation, % at 11.6 µM. 2,300 compounds, 88% hits. AID 434939; in the data active means activation above about 11%;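 further: human hepatoma DPX-2 cells expressing full-length human PXR; 0% = DMSO and 100% = reference agonist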
# Active calls of the source: *; x = no result given.
SMILES,hK5 inh,FXIIa inh,Thrombin inh,FXIa inh,STAT3 activator,AHR act,AHR act confirm,PXR act counter
COc1ccc(COn2c(=O)c(C)[n+]([O-])c3ccccc32)cc1OC,-1,19,4,3,87,1,x,x
CCOc1ccccc1N(CC(=O)NC1CCCC1)C(=O)CNC(=O)c1cccs1,x,x,x,x,x,-2,x,x
CSc1ccccc1C(=O)NCCCn1ccnc1,x,x,x,x,x,10,x,x
COc1ccc(C(C)=O)cc1CSc1ccc(S(=O)(=O)N2CCCCC2)cn1,x,x,x,x,x,-1,x,x
OC(CNCCCCNCC(O)C(F)(F)F)C(F)(F)F (stereo unspecified),-9,4,2,-2,106,6,x,x
COc1ccccc1-c1nnc(NC(C)=O)s1,-1,-5,-4,-3,88,82*,59*,x
CC(=O)Nc1c(C(=O)Nc2ccc3c(c2)OCO3)oc2ccccc12,x,x,x,x,x,113*,147*,35*
CN1CCN(CCCNC(=O)c2ccc(CS(=O)(=O)c3ccc(Br)cc3)o2)CC1,-19,8,-3,1,99,81*,6,12*
COc1ccc(-c2nc3ncccc3o2)cc1NC(=O)c1cccs1,x,x,x,x,x,81*,43,30*
CCOc1cc(N)c(Cl)cc1C(=O)NCC1CN(Cc2ccc(F)cc2)CCO1 (stereo unspecified),x,x,x,x,x,90*,63*,181*
CCOc1ccccc1NC(=O)Nc1cccc(NC(C)=O)c1,2,6,-5,2,x,18,x,x
CCOC(=O)CSc1cc(CS(=O)c2ccc(Cl)cc2)nc(-c2ccccc2)n1 (stereo unspecified),-15,5,1,2,102,10,x,x
Cc1ccc(NC2CCCN(C(=O)c3cc4ncccn4n3)C2)cc1C (stereo unspecified),x,x,x,x,x,13,x,x
Cc1ccccc1Nc1n[nH]c(C)c1[N+](=O)[O-],0,5,-6,-2,103,80*,106*,22*
CCOc1ccc(NC(=O)c2cc3ccccc3cc2OC)cc1,x,x,x,x,x,83*,91*,x
c1ccc2c(c1)nc(N1CCOCC1)c1nncn12,12,18,14,11,95,3,x,x
Cc1ccc(C(=O)N/N=C\c2ccc3c(c2)OCO3)cn1,x,x,x,x,x,7,x,x
CC1CN(S(=O)(=O)c2cccc3nsnc23)CC(C)O1 (stereo unspecified),-10,6,-2,-4,98,0,x,x
c1coc(-c2nc3c4c5c(sc4ncn3n2)CCCC5)c1,-7,10,-14,-6,84,8,x,x
CN1CCSc2ccc(C(=O)Nc3ccc(Cl)cc3)cc21,0,8,-3,-3,x,215*,135*,70*
O=C(Oc1cccc(-c2cnc3ccccc3n2)c1)c1ccco1,-21,17,7,3,90,99*,44,9
N#Cc1c(N)nc2c(c1N)CC(=O)N2c1ccccc1-c1ccccc1,-7,8,-2,0,105,7,x,x
Cc1ccc2nc(SCC(=O)Nc3ccc(F)c([N+](=O)[O-])c3)[nH]c2c1,-3,7,-10,2,98,99*,114*,27*
COc1ccccc1NC(=O)NCCN1CCNC1=O,-4,2,-3,-5,x,-1,x,x
COc1ccccc1-c1sc2cc3c(cc2c1-c1ccc2c(c1)OCO2)OCO3,x,x,x,x,x,93*,126*,162*
SMILES,hK5 inh,FXIIa inh,Thrombin inh,FXIa inh,STAT3 activator,AHR act,AHR act confirm,PXR act counter
CCSc1nc2ccccc2[nH]1,-4,9,0,-1,106,31,x,x
CCN(CC(=O)Nc1c(F)cccc1F)C(=O)C1CC(=O)N(CCc2ccc(OC)c(OC)c2)C1 (stereo unspecified),x,x,x,x,x,0,x,x
CCN1C(=O)N/C(=C/c2cc(C)n(Cc3ccccc3)c2C)C1=O,-9,6,-1,2,112,136*,103*,230*
COc1ccccc1Nc1nc2ccccc2[nH]1,-1,-1,-23,4,89,119*,63*,35*
Cc1cc(C)c2c(C)c(C(=O)NCc3ccncc3)oc2c1,-12,0,-3,-2,98,83*,73*,24*
COC(=O)/C(=C(O)\C=C\c1ccccc1[N+](=O)[O-])c1nc2ccccc2[nH]1,x,x,x,x,x,92*,113*,47*
c1ccc(-c2csc(Nc3ncccn3)n2)cc1,14,11,-3,5,99,25,x,x
Cc1cccc(NC(=O)c2cc(N3CCOCC3)nc3ccccc23)c1,-34,-9,0,-9,111,22,x,x
CCC(C)(NC(=O)c1ccc2c(c1)OCO2)C(=O)NC1CCCCC1 (stereo unspecified),0,7,0,-7,103,12,x,x
CC(C)C(=O)Nc1nnc(NC(=S)Nc2ccccc2)s1,-4,2,-6,-1,103,104*,61*,21*
C#CCn1c2ccccc2c2nc3ccccc3nc21,x,x,x,x,x,88*,191*,49*
CC/C(=N/Nc1ccc(Cl)cc1)c1cnnc(SC)n1,-20,8,3,4,94,98*,94*,12*
O=C(CC1Nc2ccccc2NC1=O)Nc1ccc2c(c1)OCO2 (stereo unspecified),-4,21,x,5,90,153*,137*,24*
NC(=O)[C@@H]1CCCN1Cc1nc(Cc2ccccc2Cl)no1,x,12,-1,2,99,1,x,x
Cc1cccc(C)c1OCCN1CCCC1,x,x,x,x,x,95*,3,11*
COCCN(C(=S)Nc1ccc(Cl)cc1OC)C1CCN(C(C)=O)CC1,-4,10,-1,-1,x,5,x,x
O=C(Cc1ncc(C(F)(F)F)cc1Cl)NCc1ccco1,-3,8,-8,18,99,4,x,x
CCOc1ccc(N2CC(C(=O)Nc3ccccc3N3CCOCC3)CC2=O)cc1 (stereo unspecified),-11,-12,-5,1,100,0,x,x
COCCCn1nnnc1SCC(=O)Nc1nc2ccccc2s1,x,x,x,x,x,112*,101*,61*
c1ccc(-c2nc3c(ccc4ccccc43)[nH]2)nc1,-26,5,-5,-2,131,95*,138*,11*
CCc1ccc2oc(-c3cc(N)cc(C)c3O)nc2c1,-23,15,1,2,118,114*,117*,12*
Cn1c(CCN2CCCCC2)nc2cc([N+](=O)[O-])ccc21,7,20,4,5,98,-1,x,x
